The nature of data set [1]: folding enthalpy; higher = less favourable; fluorescence melt of hairpins on a sequencing array, two-state fit. Conditions: sodium 0.088 M. A digest of the protocol:
(§1)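 On a sequenced MiSeq flow cell, library hairpins with annealed Cy3 and quencher oligos were imaged for Cy3 fluorescence in 2.5 °C steps up to 60 °C, in 50 mM Na-HEPES pH 8.0, 25 mM NaCl. Normalisation used pre-quench Cy3 and control constructs. Bootstrapped two-state fits gave melting temperature and folding enthalpy, combined by inverse variance across four replicates and with fitted temperatures raised by 9.35 °C to match UV melts.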

Data set [2] can be described thus: melting temperature; fluorescence melt of hairpins on a sequencing array, two-state fit, raised by 9.35 °C to match UV melts. Conditions: sodium 0.088 M. A digest of the protocol: as §1

As for GTAAACCGAAAGGTTAC (((.(((....)))))), the folding enthalpy in data set [1] was -15.7 kcal/mol. For the same sequence, the Tm in data set [2] turned out to be 43.2 °C.

Take GTCTTAGGAAACCAAGAC (((((.(....).))))): the folding enthalpy in data set [1] was -30.9 kcal/mol. Moreover, the Tm in data set [2] worked out at 34.4 °C.

With GCGTGGTACGC ((((...)))), in data set [1], the folding enthalpy was -20.5 kcal/mol. In addition, in data set [2], the Tm was 56.3 °C.

Take GGGCCCGAAAGGGCGCCC ((((((....)))..))): in data set [1], the folding enthalpy was -9.86 kcal/mol. Further, the Tm in data set [2] stood at 58.2 °C.

Turning to GGCGCCCCGAAAGGGGCC (((..(((....)))))), in data set [1], the folding enthalpy was -7.09 kcal/mol. Also, the Tm in data set [2] was 58.6 °C.

As for GCTTAGCGAAAGCTCCGC ((..(((....)))..)), the folding enthalpy in data set [1] is -12.8 kcal/mol. Moreover, in data set [2], the Tm came out at 36 °C.

As to GGCTCGCCGAAAGGCGCC (((..(((....)))))), in data set [1], the folding enthalpy was -6.98 kcal/mol. For the same sequence, the Tm in data set [2] came out at 35.7 °C.

For the sequence GATCATTCAATGATC ((((((...)))))), the folding enthalpy in data set [1] is -30.6 kcal/mol. For the same sequence, in data set [2], the Tm was found to be 47.1 °C.

As to GGACGGGGAAACTCGTCC (((((.(....).))))), the folding enthalpy in data set [1] is -41 kcal/mol. In data set [2], the Tm amounted to 58 °C.

Regarding GCATGGGGAAACCCACAC (..((((....))))..), the folding enthalpy in data set [1] was -14.2 kcal/mol. Besides, the Tm in data set [2] is 29 °C.

Take GATCGAACGGTCGATC ((((((....)))))): in data set [1], the folding enthalpy is -51.2 kcal/mol. In data set [2], the Tm came to 51.1 °C.

GTCTACGAAAGTATAGAC ((((((....)))..))): the folding enthalpy in data set [1] was -24.4 kcal/mol. Besides, in data set [2], the Tm came out at 36.2 °C.

For the sequence GATCGTCTCTACGATC ((((((....)))))), the folding enthalpy in data set [1] is -38.4 kcal/mol. For the same sequence, the Tm in data set [2] worked out at 54.5 °C.

Turning to GGATAGGGAAACCCATCC ((((.((....)).)))), in data set [1], the folding enthalpy was -29.4 kcal/mol. Further, the Tm in data set [2] came out at 39.8 °C.

For GATCCCTCTCGGGATC ((((((....)))))), the folding enthalpy in data set [1] was -34.3 kcal/mol. Further, the Tm in data set [2] is 63.5 °C.

Regarding GCGGTCGGAAACGATCGC (((.(((....))).))), in data set [1], the folding enthalpy is -34.8 kcal/mol. In data set [2], the Tm amounted to 67.3 °C.

As to GCTACGCGAAAGCTGAGC (((..((....))..))), the folding enthalpy in data set [1] is -15.2 kcal/mol. Besides, the Tm in data set [2] worked out at 46.2 °C.

Take GGCCTCGAAAGAGAAGCC ((((((....)))..))): the folding enthalpy in data set [1] is -26 kcal/mol. Moreover, the Tm in data set [2] came out at 47.9 °C.

For GCAACGCGAAAGCCTCGC ((.(.((....)).).)), in data set [1], the folding enthalpy is -7.26 kcal/mol. In addition, the Tm in data set [2] is 30.9 °C.

As to GCCGCCGAAAGGCCTGGC ((((((....)))..))), the folding enthalpy in data set [1] was -16 kcal/mol. Also, in data set [2], the Tm came to 51 °C.

On to GTAGACCGAAAGGTTTAC (((.(((....))).))), for which the folding enthalpy in data set [1] is -27.9 kcal/mol. The Tm in data set [2] amounted to 48.5 °C.

On to GCGTAGCGAAAGCAATGC ((.(.((....)).).)), for which, in data set [1], the folding enthalpy was -7.98 kcal/mol. Moreover, the Tm in data set [2] was determined as 35.8 °C.

As for GCCAGCGAAAGCTGTGGC ((((((....)))..))), the folding enthalpy in data set [1] was -15.1 kcal/mol. In data set [2], the Tm came to 56.6 °C.

In the case of GATCTAGGAAACTAGACC (.(((((....))))).), the folding enthalpy in data set [1] is -14.8 kcal/mol. For the same sequence, in data set [2], the Tm is 29.3 °C.

As to GTAGCACCGAAAGGTTAC (((..(((....)))))), in data set [1], the folding enthalpy is -8.52 kcal/mol. In data set [2], the Tm was found to be 29.2 °C.

With GGACCCGAAAGGGCTCC ((((((....))).))), in data set [1], the folding enthalpy is -23.1 kcal/mol. The Tm in data set [2] came to 58.6 °C.

For GGTGGCGAAAGCCTCACC ((((((....)))..))), the folding enthalpy in data set [1] is -12.7 kcal/mol. The Tm in data set [2] is 45.2 °C.

GCTAGGCGAAAGCTTTGC ((.(.((....)).).)): the folding enthalpy in data set [1] is -17.6 kcal/mol. Also, the Tm in data set [2] came out at 42.3 °C.

As for GGCCTAGCGAAAGCTGCC (((..(((....)))))), in data set [1], the folding enthalpy is -20.4 kcal/mol. In addition, the Tm in data set [2] is 47.1 °C.

Consider GCTCTGCGAAAGCATCGC ((..(((....)))..)), for which the folding enthalpy in data set [1] is -16.3 kcal/mol. Besides, in data set [2], the Tm is 35.4 °C.

Take GGCCCTGGAAACGGGGCC (((((.(....).))))): the folding enthalpy in data set [1] is -31.4 kcal/mol. Also, the Tm in data set [2] amounted to 67.5 °C.

For GGTCCCGAAAGGGAAACC ((((((....)))..))), the folding enthalpy in data set [1] is -15.3 kcal/mol. The Tm in data set [2] was found to be 43.2 °C.

GAGCCAGAAATGGCTC ((((((....)))))): the folding enthalpy in data set [1] is -32.4 kcal/mol. Moreover, in data set [2], the Tm is 66.8 °C.

As for GTATACCGAAAGGTGTAC (((.(((....))).))), the folding enthalpy in data set [1] is -27.6 kcal/mol. Besides, in data set [2], the Tm is 51.6 °C.

On to CGCGGACTCCTCCGCG ((((((....)))))), for which, in data set [1], the folding enthalpy was -37.2 kcal/mol. Further, the Tm in data set [2] is 68.9 °C.

GATCCACGAAAGTGATC (((.(((....)))))): in data set [1], the folding enthalpy is -21.4 kcal/mol. In addition, the Tm in data set [2] amounted to 41.3 °C.

As for GAGTGCGAAAGCAGCTC ((((((....))).))), the folding enthalpy in data set [1] is -19.9 kcal/mol. In addition, the Tm in data set [2] is 51.3 °C.
